≈ marks a conversion by molar mass, not a printed value. Calls of active or inactive are those of the source. The rule behind the calls is not given here.
What was measured:
Type in all cases: functional
[1] = test system: MCF7; assay: Cytotoxicity against human MCF7 cells after 24 hrs by MTT assay; conditions: MCF7, 24 h
Summary of the method: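 Exponentially growing cells plated at 10⁴ cells/well and allowed to attach, then exposed to test compounds or doxorubicin (dissolved in 0.1% DMSO, diluted in medium; range 1–100) for 24 h; controls received medium with 0.1% DMSO. MTT (1 mg/ml) added for 4 h at 37 °C, formazan dissolved in DMSO, absorbance read at 540 nm; % cytotoxicity calculated from blank-corrected absorbances versus control.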

[2] = test system: Staphylococcus aureus; assay: microbe, parasite or virus in culture; conditions: ATCC 9144, 24 h, read-out: IZ
[3] = test system: Bacillus cereus; assay: Antimicrobial activity against Bacillus cereus ATCC 11778 at 100 ug/ml after 24 hrs by paper disk diffusion method; conditions: ATCC 11778, 24 h, read-out: IZ
[4] = test system: Escherichia coli; assay: microbe, parasite or virus in culture; conditions: ATCC 25922, 24 h, read-out: IZ
[5] = test system: Klebsiella pneumoniae; assay: microbe, parasite or virus in culture; conditions: ATCC 11298, 24 h, read-out: IZ
[6] = test system: Staphylococcus aureus; assay: microbe, parasite or virus in culture; conditions: ATCC 9144, 24 h
[7] = test system: Bacillus cereus; assay: microbe, parasite or virus in culture; conditions: ATCC 11778, 24 h
[8] = test system: Escherichia coli; assay: microbe, parasite or virus in culture; conditions: ATCC 25922, 24 h
[9] = test system: Klebsiella pneumoniae; assay: microbe, parasite or virus in culture; conditions: ATCC 11298, 24 h
[10] = test system: Radical scavenging activity; assay: Antioxidant activity assessed as DPPH radical scavenging activity at 50 ug/ml
Summary of the method: (§1)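 Each test sample was mixed with 1 ml DPPH in methanol, incubated at 37 °C for 30 min, and read spectrophotometrically at 517 nm with a blank reading. Scavenging % was expressed as the absorbance decrease at 517 nm relative to DPPH solution without test sample.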

[11] = test system: Radical scavenging activity; assay: Antioxidant activity assessed as DPPH radical scavenging activity at 100 ug/ml; summary of the method: as §1
[12] = test system: Radical scavenging activity; assay: Antioxidant activity assessed as DPPH radical scavenging activity at 200 ug/ml; summary of the method: as §1
[13] = test system: Radical scavenging activity; assay: Antioxidant activity assessed as DPPH radical scavenging activity at 400 ug/ml; summary of the method: as §1
[14] = test system: Radical scavenging activity; assay: Antioxidant activity assessed as DPPH radical scavenging activity; summary of the method: as §1
[15] = Antioxidant activity assessed as ABTS radical scavenging activity at 50 ug/ml
Summary of the method: (§2)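 Test samples at 50, 100, 200 and 400 ug/ml were each mixed with 1 ml of freshly prepared ABTS radical cation solution, adjusted to absorbance 0.7–0.9 at 734 nm. Mixtures reacted 2 h in the dark, then absorbance was read at 734 nm against a blank. Scavenging % was taken as the absorbance decrease relative to ABTS solution without test sample.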

[16] = Antioxidant activity assessed as ABTS radical scavenging activity at 100 ug/ml; summary of the method: as §2
[17] = Antioxidant activity assessed as ABTS radical scavenging activity at 200 ug/ml; summary of the method: as §2
[18] = Antioxidant activity assessed as ABTS radical scavenging activity at 400 ug/ml; summary of the method: as §2
[19] = Antioxidant activity assessed as ABTS radical scavenging activity; summary of the method: as §2

Row | SMILES | zone of inhibition at 100 µg/mL [2] [mm] | zone of inhibition at 100 µg/mL [3] [mm] | zone of inhibition at 100 µg/mL [4] [mm] | zone of inhibition at 100 µg/mL [5] [mm] | MIC [6] [µg/mL] | MIC [7] [µg/mL] | MIC [8] [µg/mL] | MIC [9] [µg/mL] | Activity ([10]; at 50 µg/mL) [%] | Activity ([11]; at 100 µg/mL) [%] | Activity ([12]; at 200 µg/mL) [%] | Activity ([13]; at 400 µg/mL) [%] | IC50 [14] [µg/mL] | Activity ([15]; at 50 µg/mL) [%] | Activity ([16]; at 100 µg/mL) [%] | Activity ([17]; at 200 µg/mL) [%] | Activity ([18]; at 400 µg/mL) [%] | IC50 [19] [µg/mL] | further results
1 | COc1cccc2c1C(=O)c1c(O)c3c(c(O)c1C2=O)C[C@@](O)(C(=O)CO)C[C@@H]3O[C@H]1C[C@H](N)[C@H](O)[C@H](C)O1 [DOXORUBICIN] |  |  |  |  |  |  |  |  |  |  |  |  |  |  |  |  |  |  | GI50 [1]: 0.02 µM; TGI [1]: 0.21 µM
2 | N#CC1=C(N)OC(c2c[nH]c3ccccc23)=C(C#N)C1c1ccccc1Cl (stereo not drawn) | 24 | 17 | 21 | 20 | 12.4 (≈ 33.3 µM) | 16.4 (≈ 44 µM) | 16.5 (≈ 44.3 µM) | 16.1 (≈ 43.2 µM) | 27.9 | 34 | 39.6 | 45.7 | 467.49 (≈ 1250 µM) | 8.5 | 10.4 | 14.5 | 21.4 | > 1000 | 
3 | O=C1O[C@H]([C@@H](O)CO)C(O)=C1O [ASCORBIC ACID] |  |  |  |  |  |  |  |  | 77.2 | 79.7 | 82.3 | 85.3 | < 50 | 28.8 | 29.7 | 31.5 | 33.4 | 650 (≈ 3690 µM) | 
4 | O=C(O)c1cn(C2CC2)c2cc(N3CCNCC3)c(F)cc2c1=O [CIPROFLOXACIN] | 26 | 25 | 27 | 26 | 0.2 (≈ 0.604 µM) | 0.3 (≈ 0.905 µM) |  | 0.1 (≈ 0.302 µM) |  |  |  |  |  |  |  |  |  |  | 
5 | N#CC1=C(N)OC(c2c[nH]c3ccccc23)=C(C#N)C1c1cccc([N+](=O)[O-])c1 (stereo not drawn) | 19 | 13 | 16 | 15 | 24 (≈ 62.6 µM) | 35.4 (≈ 92.3 µM) | 27.5 (≈ 71.7 µM) | 25.5 (≈ 66.5 µM) |  |  |  |  |  |  |  |  |  |  | Activity [10]: inactive; Activity [11]: inactive; Activity [12]: inactive; Activity [13]: inactive; Activity [14]: inactive; Activity [15]: inactive; Activity [16]: inactive; Activity [17]: inactive; Activity [18]: inactive; Activity [19]: inactive
6 | COc1cc(Br)c(C2C(C#N)=C(N)OC(c3c[nH]c4ccccc34)=C2C#N)cc1OC (stereo not drawn) | 20 | 14 | 16 | 19 | 21 (≈ 44 µM) | 24.5 (≈ 51.3 µM) | 29.5 (≈ 61.8 µM) | 33.4 (≈ 70 µM) | 51.7 | 53.8 | 57.3 | 64.4 | < 50 | 18.5 | 20.5 | 24.2 | 26.7 | 880.3 (≈ 1840 µM) | 
7 | N#CC1=C(N)OC(c2c[nH]c3ccccc23)=C(C#N)C1c1ccccc1 (stereo not drawn) | 22 | 16 | 18 | 18 | 15.2 (≈ 44.9 µM) | 18.5 (≈ 54.7 µM) | 19.6 (≈ 57.9 µM) | 20.2 (≈ 59.7 µM) | 38 | 46 | 49.7 | 51.2 | 308.2 (≈ 911 µM) | 14.4 | 19.3 | 24.5 | 26.7 | 993.66 (≈ 2940 µM) | 
8 | N#CC1=C(N)OC(c2c[nH]c3ccccc23)=C(C#N)C1c1cc(Br)c2c(c1)OCO2 (stereo not drawn) | 19 | 13 | 17 | 16 | 23.5 (≈ 50.9 µM) | 28.7 (≈ 62.2 µM) | 27.3 (≈ 59.2 µM) | 24.8 (≈ 53.8 µM) | 20.3 | 23.8 | 25.8 | 22.8 | 1779.24 (≈ 3860 µM) | 5.7 | 6.4 | 10 | 12.5 | > 1000 | 
9 | COc1ccc(C2C(C#N)=C(N)OC(c3c[nH]c4ccccc34)=C2C#N)cc1 (stereo not drawn) | 21 | 16 | 18 | 19 | 15.4 (≈ 41.8 µM) | 24.5 (≈ 66.5 µM) | 23.4 (≈ 63.5 µM) | 19.6 (≈ 53.2 µM) | 53.6 | 56.9 | 59.9 | 60.2 | < 50 | 12.4 | 20 | 26.4 | 28.7 | 858.69 (≈ 2330 µM) | 
10 | Cc1ccccc1C1C(C#N)=C(N)OC(c2c[nH]c3ccccc23)=C1C#N (stereo not drawn) | 16 | 15 | 16 | 15 | 25 (≈ 70.9 µM) | 27.8 (≈ 78.9 µM) | 26 (≈ 73.8 µM) | 27.2 (≈ 77.2 µM) | 25.8 | 27.4 | 28.3 | 32.5 | 1371.65 (≈ 3890 µM) | 10.4 | 17.2 | 21.4 | 25.7 | > 1000 | 
11 | CN(C)c1ccc(C2C(C#N)=C(N)OC(c3c[nH]c4ccccc34)=C2C#N)cc1 (stereo not drawn) | 18 | 15 | 17 | 16 | 23.8 (≈ 62.4 µM) | 25.6 (≈ 67.1 µM) | 26.7 (≈ 70 µM) | 25.2 (≈ 66.1 µM) | 72.1 | 73.1 | 74.6 | 75.7 | < 50 | 14.4 | 18.5 | 20.5 | 26.7 | 900 (≈ 2360 µM) | 

Source: ChEMBL document CHEMBL1221298, “InCl3 mediated one-pot multicomponent synthesis, anti-microbial, antioxidant and anticancer evaluation of 3-pyranyl indole derivatives” (Bioorg Med Chem Lett, 2010)
